What was measured:
Mu-type opioid receptor = Mu-type opioid receptor (Homo sapiens, UniProt P35372); assay: Binding affinity against cloned human Opioid receptor mu 1 transfected into chinese hamster ovary cells using [3H]DAMGO as radioligand
How it was run: (§1)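 Competition binding in CHO cells transfected with cloned human opioid receptors, using [3H]DAMGO (μ), [3H]Cl-DPDPE (δ) and [3H]U69,593 (κ) as displaced radioligands. Hill slopes were examined. Data are averages of two experiments, each run in triplicate.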

[1] = target: Delta-type opioid receptor (Homo sapiens, UniProt P41143); assay: Binding affinity against cloned human Opioid receptor delta 1 transfected into chinese hamster ovary cells using [3H]Cl-DPDPE as radioligand; how it was run: as §1
Sequence of Delta-type opioid receptor (P41143 whole entry): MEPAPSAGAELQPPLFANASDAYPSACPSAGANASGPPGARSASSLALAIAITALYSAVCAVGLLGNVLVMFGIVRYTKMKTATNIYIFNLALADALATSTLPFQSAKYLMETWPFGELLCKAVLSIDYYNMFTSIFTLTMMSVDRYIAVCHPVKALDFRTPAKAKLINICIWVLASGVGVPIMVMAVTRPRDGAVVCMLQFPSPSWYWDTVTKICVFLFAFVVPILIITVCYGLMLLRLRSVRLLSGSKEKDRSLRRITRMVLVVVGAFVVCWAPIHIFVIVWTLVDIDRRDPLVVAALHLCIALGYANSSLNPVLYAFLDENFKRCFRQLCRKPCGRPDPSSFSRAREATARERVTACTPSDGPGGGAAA

Sequence of Mu-type opioid receptor (P35372 whole entry): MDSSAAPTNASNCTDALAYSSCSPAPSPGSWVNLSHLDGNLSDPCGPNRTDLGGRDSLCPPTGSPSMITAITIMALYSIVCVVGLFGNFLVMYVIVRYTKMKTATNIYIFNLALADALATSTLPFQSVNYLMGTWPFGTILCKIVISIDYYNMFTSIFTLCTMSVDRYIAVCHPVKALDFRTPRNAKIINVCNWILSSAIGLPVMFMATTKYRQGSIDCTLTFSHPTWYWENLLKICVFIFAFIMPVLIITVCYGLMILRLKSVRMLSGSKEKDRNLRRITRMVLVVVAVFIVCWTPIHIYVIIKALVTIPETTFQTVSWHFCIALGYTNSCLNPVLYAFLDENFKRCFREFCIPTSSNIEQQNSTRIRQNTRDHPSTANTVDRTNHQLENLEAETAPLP

Structure (SMILES)	Ki (Mu-type opioid receptor)	Ki [1]
NC(=Nc1ccc2[nH]c3c(c2c1)C[C@@]1(O)C2Cc4ccc(O)c5c4[C@@]1(CCN2CC1CC1)[C@H]3O5)NCc1ccccc1 [7-benzylamino(imino)methylamino-22-cyclopropylmethyl-14-oxa-11,22-diazaheptacyclo[13.9.1.01,13.02,21.04,12.05,10.019,25]pentacosa-4(12),5(10),6,8,15,17,19(25)-heptaene-2,16-diol]	10 nM	
CCCNC(=Nc1ccc2[nH]c3c(c2c1)C[C@@]1(O)C2Cc4ccc(O)c5c4[C@@]1(CCN2CC1CC1)[C@H]3O5)NCC1CC1 [22-cyclopropylmethyl-7-cyclopropylmethylamino(propylimino)methylamino-14-oxa-11,22-diazaheptacyclo[13.9.1.01,13.02,21.04,12.05,10.019,25]pentacosa-4(12),5(10),6,8,15,17,19(25)-heptaene-2,16-diol]		15 nM

Source: BindingDB's records for doi:10.1021/jm0309203 (University of Bath, 2003)
